# According to ChEMBL document CHEMBL2311516, “Structure-activity relationship studies of argiotoxins: selective and potent inhibitors of ionotropic glutamate receptors” (J Med Chem, 2013):
# Experiments:
# [1] = target: Glutamate NMDA receptor; Grin1/Grin2a (Rattus norvegicus, UniProt P35439+Q00959); experiment: Inhibition of rat GluN1/2A receptor expressed in Xenopus laevis oocyte assessed as glutamate and glycine-induced current at holding potentials from -80 to -40 mV by two electrode voltage clamp analysis
# Glutamate NMDA receptor; Grin1/Grin2a, sequence (Q00959 whole entry, other chains not shown): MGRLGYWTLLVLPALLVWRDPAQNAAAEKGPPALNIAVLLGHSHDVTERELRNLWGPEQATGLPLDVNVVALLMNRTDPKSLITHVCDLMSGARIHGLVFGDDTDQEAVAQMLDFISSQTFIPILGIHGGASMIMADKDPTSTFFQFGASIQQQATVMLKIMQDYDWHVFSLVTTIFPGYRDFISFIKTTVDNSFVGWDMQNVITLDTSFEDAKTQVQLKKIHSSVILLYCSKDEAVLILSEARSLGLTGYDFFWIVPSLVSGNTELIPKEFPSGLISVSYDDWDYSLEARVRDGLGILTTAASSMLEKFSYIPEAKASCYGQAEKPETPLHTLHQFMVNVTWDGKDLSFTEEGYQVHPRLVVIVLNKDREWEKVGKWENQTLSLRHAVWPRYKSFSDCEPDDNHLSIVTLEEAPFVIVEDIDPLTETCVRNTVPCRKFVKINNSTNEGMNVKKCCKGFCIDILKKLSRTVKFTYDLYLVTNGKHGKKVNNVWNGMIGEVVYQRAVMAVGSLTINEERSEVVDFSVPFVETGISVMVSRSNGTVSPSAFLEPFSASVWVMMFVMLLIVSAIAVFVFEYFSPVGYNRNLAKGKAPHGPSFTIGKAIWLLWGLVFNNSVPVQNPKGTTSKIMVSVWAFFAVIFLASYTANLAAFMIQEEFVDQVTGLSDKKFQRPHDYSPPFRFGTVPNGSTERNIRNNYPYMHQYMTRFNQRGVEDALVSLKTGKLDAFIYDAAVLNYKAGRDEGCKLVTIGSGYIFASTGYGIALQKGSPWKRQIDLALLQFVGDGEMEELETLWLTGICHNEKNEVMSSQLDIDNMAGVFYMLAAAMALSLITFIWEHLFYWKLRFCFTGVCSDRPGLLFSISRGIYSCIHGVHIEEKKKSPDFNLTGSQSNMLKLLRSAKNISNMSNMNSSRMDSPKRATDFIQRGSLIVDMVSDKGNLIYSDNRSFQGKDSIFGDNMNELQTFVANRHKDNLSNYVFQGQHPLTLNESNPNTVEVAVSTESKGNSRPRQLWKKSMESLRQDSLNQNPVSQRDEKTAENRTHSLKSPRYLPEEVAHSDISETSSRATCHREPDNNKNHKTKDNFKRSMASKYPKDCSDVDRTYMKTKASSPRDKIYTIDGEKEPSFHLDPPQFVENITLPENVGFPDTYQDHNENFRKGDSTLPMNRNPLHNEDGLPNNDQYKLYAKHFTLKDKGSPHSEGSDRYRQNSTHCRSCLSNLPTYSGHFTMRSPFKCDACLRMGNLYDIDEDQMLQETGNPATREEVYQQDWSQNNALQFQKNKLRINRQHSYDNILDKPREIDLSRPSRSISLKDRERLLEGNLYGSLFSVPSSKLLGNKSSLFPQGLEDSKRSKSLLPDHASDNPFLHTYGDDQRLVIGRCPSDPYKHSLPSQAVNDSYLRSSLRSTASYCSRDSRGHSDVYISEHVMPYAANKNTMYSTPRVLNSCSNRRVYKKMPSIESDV
# In short: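 Oocytes injected with 25 nL GluN1/N2A cRNA (1:1, 0.05 ng/nL), held at 17 °C in Barth's medium with gentamicin, recorded 3−6 days later by two-electrode voltage clamp in frog Ringer's. Current evoked by 100 μM L-glutamate plus 100 μM glycine, antagonist coapplied at rising levels; holding potentials −40, −60, −80 mV. IC50 from logistic fit, triplicate curves.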
# [2] = target: Glutamate receptor 1 (Rattus norvegicus, UniProt P19490); experiment: Inhibition of rat GluA1 receptor flip form expressed in Xenopus laevis oocyte assessed as glutamate-induced current at holding potentials from -80 to -40 mV by two electrode voltage clamp analysis
# Glutamate receptor 1, sequence (P19490 whole entry, the tested form may be a part): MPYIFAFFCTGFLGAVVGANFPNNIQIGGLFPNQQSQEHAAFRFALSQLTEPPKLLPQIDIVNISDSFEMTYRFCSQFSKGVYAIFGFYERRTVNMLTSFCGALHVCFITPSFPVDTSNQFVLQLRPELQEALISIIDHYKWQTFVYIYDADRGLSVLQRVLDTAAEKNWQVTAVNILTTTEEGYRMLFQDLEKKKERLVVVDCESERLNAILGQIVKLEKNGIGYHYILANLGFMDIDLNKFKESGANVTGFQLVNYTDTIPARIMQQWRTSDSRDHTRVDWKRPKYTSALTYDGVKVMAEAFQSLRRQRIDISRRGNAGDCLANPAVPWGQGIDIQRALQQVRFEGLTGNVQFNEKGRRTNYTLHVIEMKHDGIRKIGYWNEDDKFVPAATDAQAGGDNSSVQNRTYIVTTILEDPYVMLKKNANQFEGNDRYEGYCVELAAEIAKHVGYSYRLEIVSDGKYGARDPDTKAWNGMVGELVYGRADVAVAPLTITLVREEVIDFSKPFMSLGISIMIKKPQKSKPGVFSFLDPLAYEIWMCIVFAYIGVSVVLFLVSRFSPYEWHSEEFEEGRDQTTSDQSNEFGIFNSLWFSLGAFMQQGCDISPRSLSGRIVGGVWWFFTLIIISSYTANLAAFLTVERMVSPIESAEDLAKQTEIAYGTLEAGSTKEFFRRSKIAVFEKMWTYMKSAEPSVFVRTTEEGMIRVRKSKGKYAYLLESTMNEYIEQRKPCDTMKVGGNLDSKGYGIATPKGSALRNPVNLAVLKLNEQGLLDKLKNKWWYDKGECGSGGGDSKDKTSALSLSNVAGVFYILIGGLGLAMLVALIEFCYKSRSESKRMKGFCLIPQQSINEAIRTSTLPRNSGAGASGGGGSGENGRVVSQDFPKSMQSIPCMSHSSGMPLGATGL
# In short: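 Oocytes injected with 25 nL GluA1_i cRNA (1 ng/nL), kept at 17 °C in Barth's medium with gentamicin, recorded 3−6 days later under two-electrode voltage clamp in frog Ringer's superfusion. Current evoked by 300 μM L-glutamate, then increasing antagonist coapplied with agonist; holding potentials −40, −60, −80 mV. Per-oocyte logistic fit for IC50, triplicate curves.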
# [3] = organism: Rattus norvegicus; experiment: Selectivity ratio of IC50 for rat GluA1 receptor flip form to IC50 for rat GluN1/2A receptor
# In short: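 Ratio IC50(GluA1)/IC50(GluN1/2A), each IC50 from composite dose−response data of 5 to 10 oocytes in two-electrode voltage clamp. GluA1_i driven by 300 μM glutamate; GluN1/2A driven by 100 μM glutamate plus 100 μM glycine; antagonist coapplied.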
# [4] = organism: Rattus norvegicus; experiment: Selectivity ratio of IC50 for rat GluN1/2A receptor to IC50 for rat GluA1 receptor flip form
# In short: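 Ratio IC50(GluN1/2A)/IC50(GluA1), each IC50 from composite dose−response data of 5 to 10 oocytes in two-electrode voltage clamp. GluA1_i driven by 300 μM glutamate; GluN1/2A driven by 100 μM glutamate plus 100 μM glycine; antagonist coapplied.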
SMILES,IC50 [1] [nM],IC50 [2] [nM],Ratio IC50 [3],Ratio IC50 [4]
NC(=O)C[C@H](NC(=O)Cc1ccc(O)cc1O)C(=O)NCCCCCCCCNCCCCNC(=O)[C@@H](N)CCCN=C(N)N,8,83,,
NC(=O)C[C@H](NC(=O)Cc1ccc(O)cc1O)C(=O)NCCCCCCCCCNCCCNC(=O)[C@@H](N)CCCN=C(N)N,14,454,,
N=C(N)NCCC[C@H](N)C(=O)NCCCCCNCCCCCCCNC(=O)[C@H](CC(N)=O)NC(=O)Cc1ccc(O)cc1O,,,7,
N=C(N)NCC[C@@H](N)C(=O)NCCCCCNCCCCCCCNC(=O)[C@@H](NC(=O)Cc1ccc(O)cc1O)c1c[nH]c2ccccc12,,,3.4,
N=C(N)NCCC[C@H](N)C(=O)NCCCCNCCCCCCCCNC(=O)[C@H](CC(N)=O)NC(=O)Cc1ccc(O)cc1O,,,10,
N=C(N)NCC[C@@H](N)C(=O)NCCCCCNCCCCCCCNC(=O)[C@H](CC(=O)O)NC(=O)Cc1ccc(O)cc1O,2230,167,0.07,13
N=C(N)NCCC[C@H](N)C(=O)NCCCCCCCCCNCCCNC(=O)[C@H](CC(N)=O)NC(=O)Cc1ccc(O)cc1O,> 3000,171,< 0.06,< 0.06
N=C(N)NCCC[C@H](N)C(=O)NCCCCCCCNCCCCCNC(=O)[C@H](CC(N)=O)NC(=O)Cc1ccc(O)cc1O,842,78,0.09,11
N=C(N)NCCC[C@H](N)C(=O)NCCCNCCCNCCCCCNC(=O)[C@H](CC(N)=O)NC(=O)Cc1ccc(O)cc1O,10,,8,
N=C(N)NCCC[C@H](N)C(=O)NCCCCCCNCCCCCCNC(=O)[C@H](CC(N)=O)NC(=O)Cc1ccc(O)cc1O,21,46,2,
NC(=O)C[C@H](NC(=O)Cc1ccc(O)cc1O)C(=O)NCCCCCCCNCCCCCNC(=O)[C@@H](N)CCCN=C(N)N,17,118,,
N=C(N)NCCC[C@H](N)C(=O)NCCCNCCCCCCCCCNC(=O)[C@H](CC(N)=O)NC(=O)Cc1ccc(O)cc1O,,,32,
N=C(N)NCCC[C@H](N)C(=O)NCCCCCCCCNCCCCNC(=O)[C@H](CC(N)=O)NC(=O)Cc1ccc(O)cc1O,231,19,0.08,12
